Screens deposited in PubChem by several laboratories.
Most compounds without a hit are left out; they make up all but 1.8% or so of the library.
ABHD4 inh – inhibits mouse alpha/beta hydrolase domain 4; inhibition, % at 8.92 µM; purified mABHD4, FP-Rh probe fluorescence polarization; actives 0.54% (n = 370,000);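 active means inhibition exceeding the mean over every tested compound plus 3 SD, cut at about 30% in these data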;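 further: 0% = plate median of compound wells and 100% = S159A mutant with DMSO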
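Assay system: Wild-type mouse ABHD4 protein | Medium: HEPES pH 7.0 buffer, 150 mM NaCl, 0.01% Pluronic F-127 | Incubation: Enzyme–compound pre-incubation 45 min, then probe 60 min, both 25 °C | Technique: Fluorescence polarization with parallel and perpendicular emission, 525/598 nm | Evaluation: % inhibition of FP-Rh probe binding versus controls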
HTRA1 inhibitor – blocks human HTRA1 serine peptidase; Q92743; recombinant HTRA1, FP-rhodamine activity-based probe, fluorescence polarization; inhibition, % at 5.96 µM; actives 0.5% (n = 340,000); in the data active means inhibition above about 36%;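 further: 0% = enzyme with DMSO and 100% = wells lacking enzyme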
Target sequence (Q92743 whole entry, looked up): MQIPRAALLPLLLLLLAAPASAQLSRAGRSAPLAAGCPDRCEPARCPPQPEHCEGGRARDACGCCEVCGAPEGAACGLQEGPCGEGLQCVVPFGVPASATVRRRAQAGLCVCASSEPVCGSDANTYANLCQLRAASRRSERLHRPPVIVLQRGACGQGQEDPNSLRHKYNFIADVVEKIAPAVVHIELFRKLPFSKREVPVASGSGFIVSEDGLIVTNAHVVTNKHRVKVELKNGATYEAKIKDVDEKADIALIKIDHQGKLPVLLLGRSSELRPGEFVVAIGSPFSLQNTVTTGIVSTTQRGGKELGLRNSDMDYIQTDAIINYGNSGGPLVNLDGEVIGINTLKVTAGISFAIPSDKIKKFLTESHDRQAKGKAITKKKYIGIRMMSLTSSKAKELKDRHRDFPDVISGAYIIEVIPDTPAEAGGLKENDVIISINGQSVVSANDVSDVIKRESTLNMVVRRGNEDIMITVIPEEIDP
ARNT-TACC3 inh – disrupts binding between human ARNT and TACC3; Q9Y6A5; AlphaScreen His-ARNT PAS-B/GST-TACC3 binding, luminescence; TACC3 fragment carries E629A point mutation; inhibition, % at 9.99 µM; actives 0.66% (n = 390,000);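 active means mean inhibition of replicates at least 50% and at least half of replicates each reaching 50%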;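 further: 0% = complete ARNT plus TACC3 wells and 100% = ARNT alone without TACC3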
SIAE primary – human SIAE inhibition, primary screen; Q9HAT2; SIAE FP-Rh probe binding, fluorescence polarization; inhibition, % at 9.66 µM; actives 0.69% (n = 370,000);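 active means inhibition above a cutoff: mean of compounds within the control limits plus 3 SD of those, cut at about 17% in these data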;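 further: 0% = plate median of compound wells and 100% = probe without SIAE protein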
TCR-CD3 inh – blocks the human TCR-CD3 interaction; TAMRA-labeled TCR probe fluorescence, biochemical; inhibition, % at 9.4 µM; actives 0.37% (n = 360,000); in the data active means inhibition above about 19%;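 further: recombinant mutant TCR 2C K166C tagged with TAMRA read by polarization; 0% = receptor in buffer alone and 100% = receptor with positive control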
* marks the source's active call; other numbers are inactive results; . = not tested or not shown; + = active, no number.

SMILES	ABHD4 inh	HTRA1 inhibitor	ARNT-TACC3 inh	SIAE primary	TCR-CD3 inh
Cc1ccc(S(=O)(=O)Nc2ccc3c(c2)C(=O)N([C@H](C)CO)C[C@H](C)[C@@H](CN(C)Cc2ccc(Cl)c(Cl)c2)OCCCC[C@H](C)O3)cc1	.	.	16	.	.
CCN1C(=O)[C@H]2[C@@H](c3ccc(C)cc3)N3C(=O)N(c4ccccc4)C(=O)[C@@]3(C)[C@H]2C1=O	10	-3	4	5	-1
COc1cc2[nH]c(=S)nc(NCCc3ccc(S(N)(=O)=O)cc3)c2cc1OC	4	1	70*	8	-3
CN1CC=C2C(C#N)=C(N)C(C#N)(C#N)C(CCc3ccccc3)C2C1 (stereo unspecified)	.	14	2	.	.
O=C(NC(C(=O)N/N=C/c1cccc2ccccc12)c1n[nH]c(=O)c2ccccc12)c1ccccc1 (stereo unspecified)	-88	-72	4	-137	9
CC(C)c1cn(CC[C@@H]2CC[C@H](N)[C@@H](CO)O2)nn1	.	.	-4	.	.
CN(C)c1ccc(C=c2c3cc(O)ccc3n3c2cc(-c2ccccc2)[n+]3C)cc1	-146	-38	60*	-81	-29
O=C(C[C@H]1C=C[C@H](NC(=O)Nc2ccccc2)[C@H](CO)O1)NCc1ccccn1	.	.	3	.	.
O=C(COc1nsnc1N1CCOCC1)N/N=C/c1ccccc1O	-3	0	59*	3	-6
COc1ccc(OCCCN2CCCCCC2)cc1	7	3	47*	9	5
COCC(=O)Nc1ccc2c(c1)C(=O)N(C)C[C@H](OC)[C@H](C)CN(C(=O)c1cnccn1)[C@@H](C)CO2	.	.	23	.	.
Cc1ccc(S(=O)(=O)c2c(C)cc(C)nc2Oc2cccc(C(F)(F)F)c2)cc1	-14	-25	+	-2	3
CCCNC(=O)Nc1ccc2c(c1)C(=O)N(C)C[C@@H](OC)[C@@H](C)CN(C(=O)C1CCC1)[C@@H](C)CO2	.	.	-7	.	.
COc1cccc(/C=N/Nc2ncnc(Cl)c2N)c1O	9	1	59*	-10	-7
Cc1cc2c(cc1S(=O)(=O)N1CCN(c3ccccc3F)CC1)OCC(=O)N2	7	-2	15*	2	2
COCC(=O)N1[C@@H](CO)[C@@H](c2ccccc2)[C@@H]1CNC(=O)c1ccccn1	.	.	-1	.	.
O=C(N/N=C/c1cc(Cl)ccc1O)c1ccncc1	10	10	69*	7	1
N/C(=N\OS(=O)(=O)c1ccc2ccccc2c1)c1ccccn1	5	8	59*	-4	-11
c1ccc2c(c1)Nc1cc3ccccc3cc1S2	10	6	-3	1	-1
O=C(Nc1ccccc1F)N1C[C@H]2[C@@H](c3ccccc31)[C@@H](CO)N2C(=O)Cc1ccccc1	.	.	-4	.	.
O=C(N/N=C/c1ccco1)c1ccccn1	3	-1	67*	-7	-9
CCN(CC)c1ccc2nc3ccccc3[n+](CC)c2c1	.	6	15	.	.
Cc1c(Cl)cccc1-c1ccc(CNCc2ccccn2)o1	3	35	64*	-3	-12
C=CCn1c(SCC(=O)c2ccc(OC)cc2)nnc1-c1cc2cccc(OC)c2o1	4	0	0	-5	-1
COc1ccc2c(c1)c(=O)oc1c(C)c(OCc3cc(C(=O)O)oc3C)ccc12	32*	-8	1	-3	6
SMILES	ABHD4 inh	HTRA1 inhibitor	ARNT-TACC3 inh	SIAE primary	TCR-CD3 inh
Cc1noc(C)c1S(=O)(=O)N(C)C[C@@H]1OCCCC[C@@H](C)Oc2ccc(NC(=O)Nc3ccc4c(c3)OCO4)cc2C(=O)N([C@H](C)CO)C[C@@H]1C	.	.	25	.	.
Cc1ccccc1Cn1cnc2c(cnn2C(C)(C)C)c1=O	-2	-3	-4	5	-6
O=C(C[C@@H]1C=C[C@H](NC(=O)Cc2ccccn2)[C@@H](CO)O1)NCCc1ccncc1	.	.	47*	.	.
O=C(NCc1ccccn1)Nc1cccc(NC(=O)NCc2ccccn2)c1	-7	2	78*	0	4
O=C(c1cc(-c2ccccc2)on1)N1CCCCCC1	6	-5	0	-3	-3
CC(C)Cn1c(N)c(C(=O)CSc2nnc(-c3ccco3)n2C)c(=O)n(C)c1=O	1	3	1	-7	5
COCc1cn(CC[C@@H]2CC[C@@H](NC(=O)c3ccc(F)cc3)[C@@H](CO)O2)nn1	.	.	-7	.	.
Cc1cc(SCC(=O)NC2CC2)nc2ccccc12	4	-2	-5	9	-9
COc1ccc(C(CC(=O)Nc2ccc(C)cn2)N2Cc3ccccc3C2=O)cc1 (stereo unspecified)	-3	1	35*	-8	-8
